Source: ChEMBL document CHEMBL4814002, “Synthesis, biological evaluation, and docking studies of novel pyrrolo[2,3-b]pyridine derivatives as both ectonucleotide pyrophosphatase/phosphodiesterase inhibitors and antiproliferative agents” (Eur J Med Chem, 2021)
Active and inactive are the calls of the source. The calls are words filed in the database; no cut-off is given here.

How the values were obtained:
MCF7 [1] = assay: Antiproliferative activity against human MCF7 cells assessed as reduction in cell growth at 10 uM incubated for 24 hrs by MTT assay relative to control; assay type: functional
Procedure, shortened: (§1)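 MTT assay. Cells seeded at 4 × 10^4 per well and incubated overnight. Treated 24 h; DMSO served as negative control and doxorubicin as positive control. MTT dye 0.5 mg/mL added for 2 h at 37 °C, formazan dissolved in DMSO, absorbance read at 570 nm. Single-concentration screen at 10; dose-dependent dilutions gave IC50. WI-38 fibroblasts grown in DMEM with 10% FBS and 1% penicillin/streptomycin. Triplicate means ± S.E.M.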

HT-29 [2] = assay: Antiproliferative activity against human HT-29 cells assessed as reduction in cell growth at 10 uM incubated for 24 hrs by MTT assay relative to control; assay type: functional; procedure, shortened: as §1
[3] = target: T1, Ectonucleotide pyrophosphatase/phosphodiesterase family member 1 (Homo sapiens, UniProt P22413); assay: Inhibition of human NPP1 transfected in COS7 cells using pNP-TMP as substrate incubated for 35 mins; assay type: cell-based
T1 sequence (P22413 whole entry): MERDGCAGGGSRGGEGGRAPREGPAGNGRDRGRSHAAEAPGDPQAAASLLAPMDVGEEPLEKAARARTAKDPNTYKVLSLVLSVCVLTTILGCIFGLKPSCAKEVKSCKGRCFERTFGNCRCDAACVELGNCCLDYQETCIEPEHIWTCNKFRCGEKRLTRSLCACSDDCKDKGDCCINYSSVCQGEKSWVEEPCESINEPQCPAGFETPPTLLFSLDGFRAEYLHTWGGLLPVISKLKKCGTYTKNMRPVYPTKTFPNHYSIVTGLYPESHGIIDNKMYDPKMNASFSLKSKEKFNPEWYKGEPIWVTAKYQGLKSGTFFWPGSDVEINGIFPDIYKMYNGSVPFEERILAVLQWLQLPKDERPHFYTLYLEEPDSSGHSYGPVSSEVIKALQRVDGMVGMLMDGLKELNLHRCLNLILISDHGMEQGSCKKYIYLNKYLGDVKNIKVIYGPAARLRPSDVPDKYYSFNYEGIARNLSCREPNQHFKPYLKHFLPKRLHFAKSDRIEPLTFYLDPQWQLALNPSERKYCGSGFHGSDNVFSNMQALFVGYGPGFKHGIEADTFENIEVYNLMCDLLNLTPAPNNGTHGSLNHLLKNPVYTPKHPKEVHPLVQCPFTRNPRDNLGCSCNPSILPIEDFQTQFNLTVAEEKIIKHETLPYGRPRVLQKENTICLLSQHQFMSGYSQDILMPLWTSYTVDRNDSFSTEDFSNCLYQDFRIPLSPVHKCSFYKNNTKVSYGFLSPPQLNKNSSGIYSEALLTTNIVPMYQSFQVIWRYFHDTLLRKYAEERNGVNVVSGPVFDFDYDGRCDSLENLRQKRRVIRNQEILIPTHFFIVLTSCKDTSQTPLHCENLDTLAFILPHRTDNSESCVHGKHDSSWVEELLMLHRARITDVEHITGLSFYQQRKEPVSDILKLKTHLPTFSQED

[4] = target: T2, Ectonucleotide pyrophosphatase/phosphodiesterase family member 3 (Homo sapiens, UniProt O14638); assay: Inhibition of human NPP3 transfected in COS7 cells using pNP-TMP as substrate incubated for 35 mins; assay type: cell-based
T2 sequence (O14638 whole entry): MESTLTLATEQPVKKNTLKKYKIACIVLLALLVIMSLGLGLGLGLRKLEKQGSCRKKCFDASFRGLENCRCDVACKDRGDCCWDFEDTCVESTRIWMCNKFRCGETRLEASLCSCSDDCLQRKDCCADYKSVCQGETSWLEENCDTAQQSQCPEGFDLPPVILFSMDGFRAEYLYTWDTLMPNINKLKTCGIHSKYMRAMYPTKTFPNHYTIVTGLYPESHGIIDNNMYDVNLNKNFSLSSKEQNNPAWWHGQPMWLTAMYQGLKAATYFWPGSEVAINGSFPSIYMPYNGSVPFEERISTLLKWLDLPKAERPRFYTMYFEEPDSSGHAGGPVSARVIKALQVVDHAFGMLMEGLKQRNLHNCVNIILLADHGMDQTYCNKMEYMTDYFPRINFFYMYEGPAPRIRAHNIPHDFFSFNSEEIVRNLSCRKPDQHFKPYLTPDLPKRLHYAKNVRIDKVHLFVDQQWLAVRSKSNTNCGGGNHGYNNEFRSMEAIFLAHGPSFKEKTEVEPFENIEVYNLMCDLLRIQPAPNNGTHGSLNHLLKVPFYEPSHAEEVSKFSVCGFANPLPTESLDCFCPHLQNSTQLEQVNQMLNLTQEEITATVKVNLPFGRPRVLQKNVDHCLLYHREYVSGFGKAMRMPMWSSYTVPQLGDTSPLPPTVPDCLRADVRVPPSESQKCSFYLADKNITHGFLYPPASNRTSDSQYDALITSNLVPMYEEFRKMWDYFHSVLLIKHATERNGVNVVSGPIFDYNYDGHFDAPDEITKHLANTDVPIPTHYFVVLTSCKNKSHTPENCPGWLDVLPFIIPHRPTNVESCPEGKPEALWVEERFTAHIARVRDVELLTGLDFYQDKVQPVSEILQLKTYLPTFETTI

[5] = target: T3, Ectonucleotide pyrophosphatase/phosphodiesterase family member 1 (Homo sapiens) (UniProt P22413); assay: Inhibition of human NPP1 transfected in COS7 cells at 100 uM using pNP-TMP as substrate incubated for 35 mins relative to control; assay type: cell-based
T3 sequence (whole entry): T1 sequence (P22413 whole entry)
Procedure, shortened: (§2)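 Human NPP1 or NPP3 expressed in COS-7 cells by plasmid/Lipofectamine transfection, harvested 48-72 h later. Membrane fractions prepared by sonication and 300 g centrifugation, stored with 7.5% glycerol; protein measured by Bradford. Assay buffer: 50 mM Tris-HCl, 5 mM MgCl2, 0.1 mM ZnCl2, pH 9.5. Triplicates ± S.E.M.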

[6] = target: T4, Ectonucleotide pyrophosphatase/phosphodiesterase family member 3 (Homo sapiens) (UniProt O14638); assay: Inhibition of human NPP3 transfected in COS7 cells at 100 uM using pNP-TMP as substrate incubated for 35 mins relative to control; assay type: cell-based; procedure, shortened: as §2
T4 sequence (whole entry): T2 sequence (O14638 whole entry)

[7] = target: T4, Ectonucleotide pyrophosphatase/phosphodiesterase family member 3 (Homo sapiens); assay: Competitive inhibition of human NPP3 transfected in COS7 cells at 0.1 to 1 uM using pNP-TMP as substrate incubated for 35 mins by Lineweaver-Burk plot analysis; assay type: cell-based; settings: dose 0.1-1 µM
Procedure, shortened: (§3)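 Kinetics with pNP-TMP at 0.0, 1.25, 2.50, 5.0, 7.5 and 10.0 mM in Tris-HCl 50 mM, MgCl2 5 mM, ZnCl2 0.1 mM, pH 9.5. Incubated at 37 °C and read over 35 min at 5-min intervals. Enzyme from transfected COS-7 membrane fractions.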

[8] = target: T1, Ectonucleotide pyrophosphatase/phosphodiesterase family member 1; assay: Inhibition of NPP1 (unknown origin) transfected in COS7 cells using pNP-TMP as substrate incubated for 35 mins by spectrophotometric method; assay type: cell-based; procedure, shortened: as §2
MCF7 [9] = assay: Antiproliferative activity against human MCF7 cells assessed as reduction in cell growth at 100 uM incubated for 24 hrs by MTT assay relative to control; assay type: functional
MCF7 [10] = assay: Antiproliferative activity against human MCF7 cells assessed as reduction in cell growth incubated for 24 hrs by MTT assay; assay type: functional, cell-based; settings: MCF7, 24 h; procedure, shortened: as §1
[11] = target: T3, Ectonucleotide pyrophosphatase/phosphodiesterase family member 1 (Homo sapiens); assay: Non-competitive inhibition of human NPP1 transfected in COS7 cells at 0.5 to 1.5 uM using pNP-TMP as substrate incubated for 35 mins by Lineweaver-Burk plot analysis; assay type: cell-based; settings: dose 0.5-1.5 µM; procedure, shortened: as §3
WI-38 = assay: Cytotoxicity against human WI-38 cells assessed as reduction in cell growth incubated for 24 hrs by MTT assay; assay type: cell-based; settings: WI-38, 24 h; procedure, shortened: as §1
HT-29 [12] = assay: Antiproliferative activity against human HT-29 cells assessed as reduction in cell growth incubated for 24 hrs by MTT assay; assay type: functional, cell-based; settings: HT-29, 24 h
Procedure, shortened: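 HT-29 colon cancer cells seeded per well and incubated overnight, then exposed for 24 h to serial dilutions of compound (10 mM DMSO stock diluted in medium), with doxorubicin and DMSO controls. MTT (0.5 mg/mL) added for 2 h at 37 °C, formazan dissolved in DMSO, absorbance read at 570 nm. IC50 from triplicate assays, mean ± S.E.M.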

[13] = Toxicity in BALB/c mouse assessed as glucose level at 20 mg/kg, ip measured at 60 mins (reference value: 106 to 141 mg/dl); settings: in vivo
[14] = Toxicity in BALB/c mouse assessed as glucose level at 10 mg/kg, ip measured at 60 mins (reference value: 106 to 141 mg/dl); settings: in vivo
[15] = Toxicity in BALB/c mouse assessed as glucose level at 20 mg/kg, ip measured at 30 mins (reference value: 106 to 141 mg/dl); settings: in vivo
[16] = Toxicity in BALB/c mouse assessed as glucose level at 10 mg/kg, ip measured at 120 mins (reference value: 106 to 141 mg/dl); settings: in vivo
[17] = Toxicity in BALB/c mouse assessed as glucose level at 10 mg/kg, ip measured at 90 mins (reference value: 106 to 141 mg/dl); settings: in vivo
[18] = Toxicity in BALB/c mouse assessed as glucose level at 20 mg/kg, ip measured at 0 hrs (reference value: 106 to 141 mg/dl); assay type: organism-based; settings: in vivo
Procedure, shortened: (§4)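 Male BALB/c mice weighing 30-35 g, five per group. Given i.p. at 10 or 20 mg/kg in (2-hydroxypropyl)-β-cyclodextrin solution. Control group received vehicle alone. Blood glucose (mg/dL) measured at 0, 30, 60, 90 and 120 min after injection.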

[19] = Toxicity in BALB/c mouse assessed as glucose level at 20 mg/kg, ip measured at 90 mins (reference value: 106 to 141 mg/dl); settings: in vivo
[20] = Toxicity in BALB/c mouse assessed as glucose level at 10 mg/kg, ip measured at 0 hrs (reference value: 106 to 141 mg/dl); assay type: organism-based; settings: in vivo; procedure, shortened: as §4
[21] = Toxicity in BALB/c mouse assessed as glucose level at 20 mg/kg, ip measured at 120 mins (reference value: 106 to 141 mg/dl); settings: in vivo
[22] = Toxicity in BALB/c mouse assessed as glucose level at 10 mg/kg, ip measured at 30 mins (reference value: 106 to 141 mg/dl); settings: in vivo

Structure (SMILES) | inhibition at 10 µM (MCF7 [1]) [%] | inhibition at 10 µM (HT-29 [2]) [%] | IC50 [3] [nM] | IC50 [4] [nM] | also measured
O=C(NS(=O)(=O)c1ccccc1)n1ccc2cc(Br)cnc21 | 16.8 | 14.6 | 8300 | 2010 | 
O=C(NS(=O)(=O)c1ccc2ccccc2c1)n1ccc2cccnc21 | 1.9 | 16.2 |  |  | inhibition [5]: 48.6%; inhibition [6]: 44.1%
CN(C)c1ccnc2c1ccn2C(=O)NS(=O)(=O)c1ccccc1 | 26.9 | 17.6 | 2770 | 550 | inhibition [7]: Active
Cc1ccc(S(=O)(=O)NC(=O)n2ccc3c(N(C)C)ccnc32)cc1 | 5.6 | 21.4 |  |  | inhibition [5]: 41.5%; inhibition [6]: 45.7%
COc1ccc(-c2nn(-c3cccc(NS(=O)(=O)c4ccc(C)cc4)c3)cc2-c2ccncc2)cc1Cl |  |  |  |  | IC50 [8]: 180 nM; inhibition at 100 µM (MCF7 [9]): 40.3%
O=C(NS(=O)(=O)c1cccc([N+](=O)[O-])c1)n1ccc2cccnc21 | 70.7 | 18.9 | 800 | 1170 | IC50 (MCF7 [10]): 4700 nM; inhibition [11]: Active; IC50 (WI-38): > 20000 nM
Cc1ccc(S(=O)(=O)NC(=O)n2ccc3cc(Br)cnc32)cc1 | 28 | 82.4 | 1550 | 590 | IC50 (HT-29 [12]): 1580 nM; Activity [13]: 114 mg/dL; Activity [14]: 122 mg/dL; Activity [15]: 113 mg/dL; IC50 (WI-38): 18400 nM; Activity [16]: 121 mg/dL; Activity [17]: 124 mg/dL; Activity [18]: 114 mg/dL; Activity [19]: 128 mg/dL; Activity [20]: 108 mg/dL; Activity [21]: 121 mg/dL; Activity [22]: 103 mg/dL
O=C(NS(=O)(=O)c1cccc([N+](=O)[O-])c1)n1ccc2cc(Br)cnc21 | 43 | 58.5 | 1150 | 2130 | 
